According to ChEMBL document CHEMBL1154352, “Toll-like receptor 7 selective synthetic oligoribonucleotide agonists: synthesis and structure-activity relationship studies” (J Med Chem, 2009):
Activity calls are given as the source filed them. The rule behind the calls is not given here.

What was measured:
[1] = Metabolic stability in human serum assessed as full length product remaining after 10 mins by HPLC; assay type: ADME, cell-free; conditions: read-out: Stability
Procedure, shortened: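 About 0.5 A260 units compound in 1% human serum in PBS, 37 °C; aliquot taken at 10 min, analysed by anion-exchange HPLC for percent intact full-length product.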

[2] = target: T1, Toll-like receptor 8 (Homo sapiens) (UniProt Q9NR97); assay: Activation of human TLR8 expressed in HEK293XL assessed as fold induction of NF-kappaB activity at 50 ug/ml after 18 hrs by reporter gene assay relative to control
T1 sequence (whole entry): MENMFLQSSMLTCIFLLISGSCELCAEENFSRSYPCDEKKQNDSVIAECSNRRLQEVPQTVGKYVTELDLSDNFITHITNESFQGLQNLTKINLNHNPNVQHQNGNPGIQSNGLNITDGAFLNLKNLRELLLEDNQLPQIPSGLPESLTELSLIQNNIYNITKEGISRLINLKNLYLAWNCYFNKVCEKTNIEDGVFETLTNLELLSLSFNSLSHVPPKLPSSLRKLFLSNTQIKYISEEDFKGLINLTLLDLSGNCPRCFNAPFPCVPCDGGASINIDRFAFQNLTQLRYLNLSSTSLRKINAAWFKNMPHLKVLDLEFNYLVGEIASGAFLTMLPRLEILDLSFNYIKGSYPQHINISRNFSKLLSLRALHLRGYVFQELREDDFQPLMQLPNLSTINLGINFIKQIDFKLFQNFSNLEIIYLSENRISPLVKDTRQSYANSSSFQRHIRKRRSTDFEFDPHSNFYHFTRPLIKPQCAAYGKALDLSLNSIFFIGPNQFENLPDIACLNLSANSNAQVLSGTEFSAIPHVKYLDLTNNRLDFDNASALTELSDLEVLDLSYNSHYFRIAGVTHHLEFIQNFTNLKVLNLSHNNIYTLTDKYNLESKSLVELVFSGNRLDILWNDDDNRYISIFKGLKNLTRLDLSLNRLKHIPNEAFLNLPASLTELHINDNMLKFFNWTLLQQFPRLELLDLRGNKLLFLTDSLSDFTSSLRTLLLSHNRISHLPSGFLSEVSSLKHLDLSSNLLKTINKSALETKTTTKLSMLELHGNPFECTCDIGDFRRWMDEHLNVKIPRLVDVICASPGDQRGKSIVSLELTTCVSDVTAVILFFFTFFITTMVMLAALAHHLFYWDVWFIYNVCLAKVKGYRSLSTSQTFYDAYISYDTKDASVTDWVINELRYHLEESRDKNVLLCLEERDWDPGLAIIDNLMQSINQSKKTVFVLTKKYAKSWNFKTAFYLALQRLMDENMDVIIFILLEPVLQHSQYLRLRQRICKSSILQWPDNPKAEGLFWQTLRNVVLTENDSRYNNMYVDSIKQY
Procedure, shortened: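 HEK293 cells stably expressing human TLR7 or TLR8, transiently transfected with SEAP reporter plasmid; medium replaced, SIMRA compounds added, 18 h incubation. Supernatant SEAP measured by QuantiBlue; expressed as fold increase in NF-κB activity over PBS control. Tabulated data at 50 μg/mL, representative of three independent experiments.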

Homo sapiens = species: Homo sapiens; assay: Ratio of human TLR7 activity to human TLR8 activity
Procedure, shortened: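 TLR7/TLR8 ratio computed from fold NF-κB (SEAP reporter) activation in HEK293 cells stably expressing human TLR7 versus TLR8, compounds at 50 μg/mL, 18 h exposure; representative of three independent experiments.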

[3] = target: Toll-like receptor 3 (Homo sapiens) (UniProt O15455); assay: Activation of human TLR3 expressed in HEK293 assessed as induction of NF-kappaB activity reporter gene assay; assay type: cell-based
Chain of Toll-like receptor 3 (Homo sapiens) (O15455 whole entry): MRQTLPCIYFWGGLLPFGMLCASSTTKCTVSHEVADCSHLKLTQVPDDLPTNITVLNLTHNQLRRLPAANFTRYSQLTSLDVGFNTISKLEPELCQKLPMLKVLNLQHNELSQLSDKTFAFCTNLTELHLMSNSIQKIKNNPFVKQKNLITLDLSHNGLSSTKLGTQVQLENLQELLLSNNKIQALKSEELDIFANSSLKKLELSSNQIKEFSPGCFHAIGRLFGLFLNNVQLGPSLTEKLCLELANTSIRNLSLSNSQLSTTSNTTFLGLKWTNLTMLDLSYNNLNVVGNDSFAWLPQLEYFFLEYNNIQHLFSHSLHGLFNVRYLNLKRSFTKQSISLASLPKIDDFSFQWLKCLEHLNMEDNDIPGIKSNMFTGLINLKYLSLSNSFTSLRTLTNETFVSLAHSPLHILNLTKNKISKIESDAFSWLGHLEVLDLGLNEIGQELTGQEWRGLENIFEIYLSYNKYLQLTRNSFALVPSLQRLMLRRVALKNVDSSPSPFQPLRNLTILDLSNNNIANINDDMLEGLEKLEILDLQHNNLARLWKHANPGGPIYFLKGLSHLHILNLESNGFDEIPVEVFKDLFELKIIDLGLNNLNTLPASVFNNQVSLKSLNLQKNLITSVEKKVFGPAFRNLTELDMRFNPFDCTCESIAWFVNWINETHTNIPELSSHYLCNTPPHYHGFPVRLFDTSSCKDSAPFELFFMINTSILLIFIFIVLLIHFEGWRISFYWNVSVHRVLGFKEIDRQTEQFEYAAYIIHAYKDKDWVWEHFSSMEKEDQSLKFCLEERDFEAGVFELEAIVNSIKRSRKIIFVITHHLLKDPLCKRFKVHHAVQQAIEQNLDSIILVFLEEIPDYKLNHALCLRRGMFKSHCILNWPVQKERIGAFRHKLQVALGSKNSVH

Splenocyte [4] = assay: Immunomodulatory activity in C57BL/6 mouse splenocytes bearing TLR7 receptor assessed as IL6 release at 100 ug/ml after 24 hrs by ELISA; assay type: functional, cell-based
Procedure, shortened: (§1)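 C57BL/6 splenocytes in RPMI 1640 with 10% FBS, penicillin/streptomycin, 2 mM L-glutamine, plated at 5 × 10^6 cells/mL; compounds in PBS added, 37 °C for 24 h. Supernatant IL-12 and IL-6 by ELISA; representative of three independent experiments.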

Splenocyte [5] = assay: Immunomodulatory activity in C57BL/6 mouse splenocytes bearing TLR7 receptor assessed as IL12 release at 100 ug/ml after 24 hrs by ELISA; assay type: functional, cell-based; procedure, shortened: as §1

Which remaining at 10 min [1] does the source give for Nc1ccn([C@@H]2O[C@H](COP(=O)(S)O[C@H]3[C@@H](O)[C@H](n4cnc5c(N)ncnc54)O[C@@H]3COP(=O)(S)O[C@H]3[C@@H](O)[C@H](n4ccc5c(=O)[nH]c(N)nc54)O[C@@H]3COP(=O)(S)O[C@H]3[C@@H](O)[C@H](n4ccc(=O)[nH]c4=O)O[C@@H]3CO)[C@@H](OP(=O)(S)OC[C@H]3O[C@@H](n4ccc5c(=O)[nH]c(N)nc54)[C@H](O)[C@@H]3OP(=O)(S)OC[C@H]3O[C@@H](n4cnc5c(N)ncnc54)[C@H](O)[C@@H]3OC[C@H]3O[C@@H](n4ccc(=O)[nH]c4=O)[C@H](O)[C@@H]3OP(=O)(S)ON[C@H]3O[C@@H](n4ccc5c(=O)[nH]c(N)nc54)[C@H](O)[C@@H]3OP(=O)(S)OC[C@H]3O[C@@H](n4cnc5c(N)ncnc54)[C@H](O)[C@@H]3OP(=O)(S)OC[C@H]3O[C@@H](n4ccc(=O)[nH]c4=O)[C@H](O)[C@@H]3OP(=O)(S)OC[C@H]3O[C@@H](n4ccc(=O)[nH]c4=O)[C@H](O)[C@@H]3OP(=O)(S)OCC(O)COP(=O)(S)O[C@H]3[C@@H](O)[C@H](n4ccc(=O)[nH]c4=O)O[C@@H]3COP(=O)(S)O[C@H]3[C@@H](O)[C@H](n4ccc(=O)[nH]c4=O)O[C@@H]3COP(=O)(S)O[C@H]3[C@@H](O)[C@H](n4cnc5c(N)ncnc54)O[C@@H]3COP(=O)(S)O[C@H]3[C@@H](O)[C@H](n4ccc5c(=O)[nH]c(N)nc54)O[C@@H]3NOP(=O)(S)O[C@H]3[C@@H](O)[C@H](n4ccc(=O)[nH]c4=O)O[C@@H]3CO[C@H]3[C@@H](O)[C@H](n4cnc5c(N)ncnc54)O[C@@H]3COP(=O)(S)O[C@H]3[C@@H](O)[C@H](n4ccc5c(=O)[nH]c(N)nc54)O[C@@H]3COP(=O)(S)O[C@H]3[C@@H](O)[C@H](n4ccc(N)nc4=O)O[C@@H]3COP(=O)(S)O[C@H]3[C@@H](O)[C@H](n4cnc5c(N)ncnc54)O[C@@H]3COP(=O)(S)O[C@H]3[C@@H](O)[C@H](n4ccc5c(=O)[nH]c(N)nc54)O[C@@H]3COP(=O)(S)O[C@H]3[C@@H](O)[C@H](n4ccc(=O)[nH]c4=O)O[C@@H]3CO)[C@H]2O)c(=O)n1 (stereo partly drawn) here?
Its remaining at 10 min is 86%.

And the fold change (FC) [2]?
The fold change (FC) was 4.6.

And the Ratio (Homo sapiens)?
Its Ratio is 4.

What about the Activity [3] of the same compound?
Its Activity is “inactive”.

And the Activity (Splenocyte [4])?
The Activity was “Active”.

What about the Activity (Splenocyte [5]) of the same compound?
The Activity was “Active”.

For Nc1ccn([C@@H]2O[C@H](COP(=O)(S)O[C@H]3[C@@H](O)[C@H](n4cnc5c(N)ncnc54)O[C@@H]3COP(=O)(S)O[C@H]3[C@@H](O)[C@H](n4cnc5c(N)ncnc54)O[C@@H]3CO)[C@@H](OP(=O)(S)OC[C@H]3O[C@@H](n4ccc(=O)[nH]c4=O)[C@H](O)[C@@H]3OP(=O)(S)OC[C@H]3O[C@@H](n4ccc5c(=O)[nH]c(N)nc54)[C@H](O)[C@@H]3OP(=O)(S)OC[C@H]3O[C@@H](n4ccc(N)nc4=O)[C@H](O)[C@@H]3OP(=O)(S)OC[C@H]3O[C@@H](n4ccc5c(=O)[nH]c(N)nc54)[C@H](O)[C@@H]3OP(=O)(S)OC[C@H]3O[C@@H](n4cnc5c(N)ncnc54)[C@H](O)[C@@H]3OP(=O)(S)OC[C@H]3O[C@@H](n4ccc(N)nc4=O)[C@H](O)[C@@H]3OP(=O)(S)OC[C@H]3O[C@@H](n4ccc(=O)[nH]c4=O)[C@H](O)[C@@H]3OP(=O)(S)OC[C@H]3O[C@@H](n4ccc(=O)[nH]c4=O)[C@H](O)[C@@H]3OP(=O)(S)OCC(O)COP(=O)(S)O[C@H]3[C@@H](O)[C@H](n4ccc(=O)[nH]c4=O)O[C@@H]3COP(=O)(S)O[C@H]3[C@@H](O)[C@H](n4ccc(=O)[nH]c4=O)O[C@@H]3COP(=O)(S)O[C@H]3[C@@H](O)[C@H](n4ccc(N)nc4=O)O[C@@H]3COP(=O)(S)O[C@H]3[C@@H](O)[C@H](n4cnc5c(N)ncnc54)O[C@@H]3COP(=O)(S)O[C@H]3[C@@H](O)[C@H](n4ccc5c(=O)[nH]c(N)nc54)O[C@@H]3COP(=O)(S)O[C@H]3[C@@H](O)[C@H](n4ccc(N)nc4=O)O[C@@H]3COP(=O)(S)O[C@H]3[C@@H](O)[C@H](n4ccc5c(=O)[nH]c(N)nc54)O[C@@H]3COP(=O)(S)O[C@H]3[C@@H](O)[C@H](n4ccc(=O)[nH]c4=O)O[C@@H]3COP(=O)(S)O[C@H]3[C@@H](O)[C@H](n4ccc(N)nc4=O)O[C@@H]3COP(=O)(S)O[C@H]3[C@@H](O)[C@H](n4cnc5c(N)ncnc54)O[C@@H]3COP(=O)(S)O[C@H]3[C@@H](O)[C@H](n4cnc5c(N)ncnc54)O[C@@H]3CO)[C@H]2O)c(=O)n1 (stereo partly drawn), which remaining at 10 min [1] is on record?
Its remaining at 10 min is 83%.

What about the fold change (FC) [2] of the same compound?
Its fold change (FC) is 0.3.

And the Ratio (Homo sapiens)?
Its Ratio is 21.7.

And the Activity [3]?
The Activity was “inactive”.

And the Activity (Splenocyte [4])?
Its Activity is “Active”.

And the Activity (Splenocyte [5])?
The Activity was “Active”.

With Nc1ccn([C@@H]2O[C@H](COP(=O)(S)O[C@H]3[C@@H](O)[C@H](n4cnc5c(N)ncnc54)O[C@@H]3COP(=O)(S)O[C@H]3[C@@H](O)[C@H](n4ccc5c(=O)[nH]c(N)nc54)O[C@@H]3COP(=O)(S)O[C@H]3[C@@H](O)[C@H](n4ccc(=O)[nH]c4=O)O[C@@H]3COP(=O)(S)O[C@H]3[C@@H](O)[C@H](n4ccc(=O)[nH]c4=O)O[C@@H]3COP(=O)(S)O[C@H]3[C@@H](O)[C@H](n4cnc5c(N)ncnc54)O[C@@H]3COP(=O)(S)O[C@H]3[C@@H](O)[C@H](n4cnc5c(N)ncnc54)O[C@@H]3CO)[C@@H](OP(=O)(S)OC[C@H]3O[C@@H](n4ccc5c(=O)[nH]c(N)nc54)[C@H](O)[C@@H]3OP(=O)(S)OC[C@H]3O[C@@H](n4ccc(N)nc4=O)[C@H](O)[C@@H]3OP(=O)(S)OC[C@H]3O[C@@H](n4ccc(=O)[nH]c4=O)[C@H](O)[C@@H]3OP(=O)(S)OC[C@H]3O[C@@H](n4ccc5c(=O)[nH]c(N)nc54)[C@H](O)[C@@H]3OP(=O)(S)OCC(O)COP(=O)(S)O[C@H]3[C@@H](O)[C@H](n4ccc5c(=O)[nH]c(N)nc54)O[C@@H]3COP(=O)(S)O[C@H]3[C@@H](O)[C@H](n4ccc(=O)[nH]c4=O)O[C@@H]3COP(=O)(S)O[C@H]3[C@@H](O)[C@H](n4ccc(N)nc4=O)O[C@@H]3COP(=O)(S)O[C@H]3[C@@H](O)[C@H](n4ccc5c(=O)[nH]c(N)nc54)O[C@@H]3COP(=O)(S)O[C@H]3[C@@H](O)[C@H](n4ccc(N)nc4=O)O[C@@H]3COP(=O)(S)O[C@H]3[C@@H](O)[C@H](n4cnc5c(N)ncnc54)O[C@@H]3COP(=O)(S)O[C@H]3[C@@H](O)[C@H](n4ccc5c(=O)[nH]c(N)nc54)O[C@@H]3COP(=O)(S)O[C@H]3[C@@H](O)[C@H](n4ccc(=O)[nH]c4=O)O[C@@H]3COP(=O)(S)O[C@H]3[C@@H](O)[C@H](n4ccc(=O)[nH]c4=O)O[C@@H]3COP(=O)(S)O[C@H]3[C@@H](O)[C@H](n4cnc5c(N)ncnc54)O[C@@H]3COP(=O)(S)O[C@H]3[C@@H](O)[C@H](n4cnc5c(N)ncnc54)O[C@@H]3CO)[C@H]2O)c(=O)n1 (stereo partly drawn) as the compound, how does the remaining at 10 min [1] read?
The remaining at 10 min was 82%.

And the fold change (FC) [2]?
The fold change (FC) was 0.2.

And the Ratio (Homo sapiens)?
Its Ratio is 114.

And the Activity [3]?
Its Activity is “inactive”.

What about the Activity (Splenocyte [4]) of the same compound?
The Activity was “Active”.

And the Activity (Splenocyte [5])?
The Activity was “Active”.
